Calls of active or inactive are those of the source.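 How the source made its calls, unless noted: active means Her2 level under about 52% in both replicate screens, with viability over 70% of control (limit read from the data); inconclusive means Her2 under the limit in one screen only, or viability under 70%; inactive means Her2 level above the set limit.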
What was measured:
[1] = Her2 expression decrease, cell viability multiplex – SKBR3 breast tumor cells, AlphaScreen, ATP viability, primary screen (AID 461); details: SKBR3 Her2 protein level, 18-24 h, measured here: SKBR3 viability, ATP luminescence, at 10 µM;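 on Her2 level: lower value means less Her2 protein in the cells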;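 on viability: percent of carrier control wells set as 100% viability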
[2] = molecular target: Receptor tyrosine-protein kinase erbB-2 (Homo sapiens) (UniProt P04626); assay: as above; details: 18-24 h, at 10 µM, stronger effect = lower value
Receptor tyrosine-protein kinase erbB-2 (Homo sapiens), sequence (P04626 whole entry, looked up): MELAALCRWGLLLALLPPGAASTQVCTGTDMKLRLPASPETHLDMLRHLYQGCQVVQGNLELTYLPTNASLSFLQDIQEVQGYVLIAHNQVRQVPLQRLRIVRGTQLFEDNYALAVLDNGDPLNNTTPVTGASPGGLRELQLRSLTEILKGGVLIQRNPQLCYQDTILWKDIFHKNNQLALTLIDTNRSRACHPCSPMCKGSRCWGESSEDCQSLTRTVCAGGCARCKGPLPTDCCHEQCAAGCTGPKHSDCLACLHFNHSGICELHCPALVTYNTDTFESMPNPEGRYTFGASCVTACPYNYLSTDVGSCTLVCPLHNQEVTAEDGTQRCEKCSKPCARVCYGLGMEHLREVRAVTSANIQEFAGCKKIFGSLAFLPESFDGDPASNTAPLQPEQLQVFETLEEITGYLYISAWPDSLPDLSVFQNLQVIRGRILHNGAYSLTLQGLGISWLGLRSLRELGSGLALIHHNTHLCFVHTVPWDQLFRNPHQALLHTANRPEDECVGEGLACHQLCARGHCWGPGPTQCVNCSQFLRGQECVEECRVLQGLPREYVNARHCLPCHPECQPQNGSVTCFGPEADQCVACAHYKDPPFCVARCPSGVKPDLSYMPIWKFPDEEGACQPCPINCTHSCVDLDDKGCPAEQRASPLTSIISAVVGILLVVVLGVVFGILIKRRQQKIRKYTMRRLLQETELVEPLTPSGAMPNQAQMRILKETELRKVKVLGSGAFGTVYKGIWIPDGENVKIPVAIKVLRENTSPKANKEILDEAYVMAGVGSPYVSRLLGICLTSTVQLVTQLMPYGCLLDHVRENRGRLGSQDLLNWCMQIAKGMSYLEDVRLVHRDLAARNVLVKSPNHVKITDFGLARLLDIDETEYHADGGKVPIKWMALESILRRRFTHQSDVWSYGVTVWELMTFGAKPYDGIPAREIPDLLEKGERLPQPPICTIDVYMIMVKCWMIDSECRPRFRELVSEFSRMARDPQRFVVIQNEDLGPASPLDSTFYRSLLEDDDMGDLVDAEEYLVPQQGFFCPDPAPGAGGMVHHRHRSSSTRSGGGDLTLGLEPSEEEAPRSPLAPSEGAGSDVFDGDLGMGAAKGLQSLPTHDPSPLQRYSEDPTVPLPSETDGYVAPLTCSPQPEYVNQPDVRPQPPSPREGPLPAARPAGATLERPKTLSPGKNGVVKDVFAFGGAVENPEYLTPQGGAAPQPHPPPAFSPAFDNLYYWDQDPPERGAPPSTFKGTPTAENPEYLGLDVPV

[3] = reduced viability of SK-BR-3 breast cancer cells – cell-based, 24 h, human, pilot screen (AID 572;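 active means viability at or below 10% of carrier control in both of two separate runs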;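 further: compound exposure lasted between 18 and 24 h rather than exactly 24 h; 100% = carrier-treated control wells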); details: SK-BR-3 viability, CellTiter-Glo luminescence, at 10 µM, stronger effect = lower value
[4] = HUVEC growth inhibition – cell-based, human, primary screen (AID 575;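 active means viability at or below 30% in both replicate assays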;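 further: 100% = median of untreated cell wells with 0.1% DMSO on each plate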); details: HUVEC proliferation, CellTiter-Glo luminescence, 72 h; at 10 µM; stronger effect = lower value
In short: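 system = HUVEC primary cells | amount = 1250 cells/well | buffer or medium = supplemented EBM, 2% fetal bovine serum | dosing = single-point 10 µM, DMSO 0.1% final | times = 72 h compound incubation | detection = CTG luminescence | read-out = % viability relative to median vehicle-well signal on each plate | control set = vehicle and MePR control wells | format = collagen-coated 384-well format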

[5] = H69AR cell proliferation blockers – human, duplicate replicates, primary screen (AID 580;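 active means viability at or under a set limit in both replicates, limit being median viability minus 3 SD, cut at about 48% in these data, passing the limit was not always enough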;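 further: 100% = mean luminescence of untreated wells and 0% = no signal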); details: H69AR lung tumor cells viability, ATP luminescence, 72 h; at 10 µM; stronger effect = lower value
[6] = MRP1 drug-resistance reversers in H69AR cells – cell-based, doxorubicin co-treatment, pilot screen (AID 601;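 active means viability loss from added drug above about 55%, and viability with drug at most 40%, in both replicates, limit read from the data, passing the limit was not always enough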); details: CellTiter-Glo, 72 h, at 10 µM; for differential viability (reversal): stronger effect = higher value
[7] = yeast transport mutant growth inhibition pilot in 384-well plates, post-Golgi transport modulator project (AID 636; in the data active means inhibition above about 31%); details: absorbance 615 nm, about 18 h, stronger effect = higher value
[8] = growth suppression of yeast trafficking mutant, preliminary HTS, modulators of trafficking downstream of Golgi apparatus project, 1536-format plate, OD 615 nm (AID 637; in the data active means inhibition above about 30%); details: yeast transport mutant growth, absorbance 615 nm, 18 h; stronger effect = higher value
[9] = H69AR cells + 2 uM doxorubicin, measured here: viability with 2 uM doxorubicin, stronger effect = lower value
[10] = H69AR cells, compound alone cytotoxicity

Row | Compound | viability [1] | Her2 level [2] | viability [3] | viability [4] | viability [5] | differential viability (reversal) ([6]; H69AR cells + 2 uM doxorubicin) | viability [6, 9] | viability [6, 10] | inhibition [7] | inhibition [8]
1 | Brc1ccc2[nH]ncc2c1 | 101% | 78% (inactive) | 101% (inactive) | 110% (inactive) | 91.6% (inactive) | 0.11% (inactive) | 91.5% | 91.6% | -2.5% (inactive) | 1.43% (inactive)
2 | O=C(c1ccccc1)N1CCN(CC2CC=CCC2)CC1 (stereo not given) | 82.5% | 79% (inactive) | 82.5% (inactive) | 102% (inactive) | 96.1% (inactive) | 2.54% (inactive) | 93.5% | 96.1% | -6.05% (inactive) | 2.5% (inactive)
3 | Cc1nc2c(c(=O)n1CC1CCCO1)c1nc3ccccc3nc1n2CC(C)C (stereo not given) | 96.5% | 89.5% (inactive) | 96.5% (inactive) | 104% (inactive) | 84.2% (inactive) | -9.93% (inactive) | 94.1% | 84.2% | 2.63% (inactive) | 0.81% (inactive)
4 | CCCCOC(=O)Cn1c(=N)n(CCN2CCOCC2)c2ccccc21 | 77% | 102% (inactive) | 77% (inactive) | 85.4% (inactive) | 95.5% (inactive) | 16.3% (inactive) | 79.2% | 95.5% | -7.47% (inactive) | 0.16% (inactive)
5 | CC(C)C(C(=O)Nc1ccc2c(c1)OCO2)N1C(=O)c2ccccc2C1=O (stereo not given) | 122% | 92% (inactive) | 122% (inactive) | 94.3% (inactive) | 96.1% (inactive) | 2.06% (inactive) | 94.1% | 96.1% | -4.03% (inactive) | 1.15% (inactive)
6 | Cc1cc(C(=O)CSCCCn2c(=O)[nH]c3ccccc32)c(C)n1C | 105% | 98% (inactive) | 105% (inactive) | 110% (inactive) | 98.1% (inactive) | 9.45% (inactive) | 88.7% | 98.1% | 0.41% (inactive) | -5.08% (inactive)
7 | COc1ccc(CCNC(=O)CSc2nnc(CNc3ccc(Cl)cc3)o2)cc1OC | 112% | 89% (inactive) | 112% (inactive) | 60.5% (inactive) | 84.3% (inactive) | -6.59% (inactive) | 90.9% | 84.3% | -0.65% (inactive) | -4.29% (inactive)
8 | Cc1nc(C)c(C(=O)Nc2ccc(Oc3ccccc3)cc2)o1 | 94.5% | 82% (inactive) | 94.5% (inactive) | 66.4% (inactive) | 103% (inactive) | 23.8% (inactive) | 79.4% | 103% | -6.35% (inactive) | -6.5% (inactive)
9 | COc1ccc(N2CCN(CCNS(=O)(=O)c3cccc4nsnc34)CC2)cc1 | 98% | 91% (inactive) | 98% (inactive) | 102% (inactive) | 91.1% (inactive) | -2.98% (inactive) | 94.1% | 91.1% | -5.2% (inactive) | 1.11% (inactive)
10 | CC(C)=CCC(C)(C)C1OCCN1C(=O)c1ccccc1 (stereo not given) | 84.5% | 99% (inactive) | 84.5% (inactive) | 82.4% (inactive) | 98% (inactive) | 8.65% (inactive) | 89.3% | 98% | -3.77% (inactive) | 2.3% (inactive)
11 | CCOc1cccc(Oc2ccc(C(F)(F)F)cn2)c1 | 99% | 93.5% (inactive) | 99% (inactive) | 99.6% (inactive) | 99.9% (inactive) | 6.58% (inactive) | 93.3% | 99.9% | -7.33% (inactive) | 0.81% (inactive)
12 | CCn1cc(C(=O)OCc2ccc(F)cc2)c(=O)c2ccc(C)nc21 | 104% | 82% (inactive) | 104% (inactive) | 89.3% (inactive) | 79.3% (inactive) | 1.26% (inactive) | 78.1% | 79.3% | -2.27% (inactive) | 0.16% (inactive)
13 | CC1Cc2ccccc2N1C(=O)CSc1nc2ccccc2n1CC(=O)N1CCOCC1 (stereo not given) | 97% | 91% (inactive) | 97% (inactive) | 94% (inactive) | 97.8% (inactive) | 7% (inactive) | 90.8% | 97.8% | -6.13% (inactive) | 3.77% (inactive)
14 | COCCNC(=O)c1c(N)n(/N=C/c2cccs2)c2nc3ccccc3nc12 | 110% | 75.5% (inactive) | 110% (inactive) | 78.2% (inactive) | 74.7% (inactive) | 0.24% (inactive) | 74.4% | 74.7% | 0.66% (inactive) | 3.11% (inactive)
15 | O=c1c2[nH]c3cccc(Cl)c3c2ncn1CCN1CCCCC1 | 103% | 83.5% (inactive) | 103% (inactive) | 101% (inactive) | 92.6% (inactive) | 4.01% (inactive) | 88.6% | 92.6% | -4.13% (inactive) | 0.49% (inactive)
16 | CCc1nnc(NC(=O)c2ccc(-c3cccc(C(F)(F)F)c3)o2)s1 | 102% | 130% (inactive) | 102% (inactive) | 102% (inactive) | 91.4% (inactive) | 11.2% (inactive) | 80.2% | 91.4% | -5.6% (inactive) | -4.03% (inactive)

Row | Compound | viability [1] | Her2 level [2] | viability [3] | viability [4] | viability [5] | differential viability (reversal) ([6]; H69AR cells + 2 uM doxorubicin) | viability [6, 9] | viability [6, 10] | inhibition [7] | inhibition [8]
17 | COc1ccccc1N1CCN(C(=O)c2ccc3nc(-c4ccco4)c(-c4ccco4)nc3c2)CC1 | 103% | 79.5% (inactive) | 103% (inactive) | 48.5% (inactive) | 69.6% (inactive) | -8.06% (inactive) | 77.6% | 69.6% | -4.67% (inactive) | -4.1% (inactive)
18 | COCCN1CN(S(=O)(=O)c2ccccc2)c2nc3ccccc3nc21 | 101% | 93.5% (inactive) | 101% (inactive) | 109% (inactive) | 98% (inactive) | -2.97% (inactive) | 101% | 98% | -3.95% (inactive) | 13.6% (inactive)
19 | COc1ccccc1-c1nc(SCc2ccccn2)n[nH]1 | 104% | 78.5% (inactive) | 104% (inactive) | 98.3% (inactive) | 97.2% (inactive) | 5.32% (inactive) | 91.9% | 97.2% | -1.89% (inactive) | -2.06% (inactive)
20 | CCOC(=O)N1CCC(NC(=O)C2CCCN2C(=O)OCc2ccccc2)CC1 (stereo not given) | 93% | 106% (inactive) | 93% (inactive) | 103% (inactive) | 90.7% (inactive) | -2.27% (inactive) | 93% | 90.7% | 2.89% (inactive) | -7.1% (inactive)
21 | CCn1c(SCC(=O)N2c3ccccc3CCc3ccccc32)nc2c1c(=O)n(C)c(=O)n2C | 87.5% | 107% (inactive) | 87.5% (inactive) | 92.5% (inactive) | 94.3% (inactive) | -1.58% (inactive) | 95.8% | 94.3% | -1.51% (inactive) | -6.98% (inactive)
22 | CCOc1ccc2[nH]cc(C(=O)N3CCN(CC)CC3)c(=O)c2c1 | 98% | 104% (inactive) | 98% (inactive) | 91.2% (inactive) | 89.6% (inactive) | -14.2% (inactive) | 104% | 89.6% | 2.67% (inactive) | 19% (inactive)
23 | CC1(C)NC(=O)N(CC(O)COc2ccc(-c3ccccc3)cc2)C1=O (stereo not given) | 101% | 102% (inactive) | 101% (inactive) | 74.3% (inactive) | 96.7% (inactive) | 3.21% (inactive) | 93.5% | 96.7% | -2.24% (inactive) | -4.83% (inactive)
24 | CCn1ncc(C2=NOC(C(=O)NCc3ccc(Cl)cc3)C2)c1C (stereo not given) | 83.5% | 69.5% (inactive) | 83.5% (inactive) | 38.7% (inactive) | 24.4% (active) | -29.8% (inactive) | 54.2% | 24.4% | -2.89% (inactive) | -0.32% (inactive)
25 | Cc1onc(-c2ccccc2)c1C(=O)N1CCOCC1 | 110% | 87% (inactive) | 110% (inactive) | 99.3% (inactive) | 107% (inactive) | 12.6% (inactive) | 94.4% | 107% | -3.42% (inactive) | -2.83% (inactive)
26 | COC(=O)c1cn(-c2ccccc2)nc1C(=O)OC | 93.5% | 89.5% (inactive) | 93.5% (inactive) | 91% (inactive) | 97.8% (inactive) | 10.9% (inactive) | 86.9% | 97.8% | -4.8% (inactive) | -1.97% (inactive)
27 | CC(C)n1c(=NC(=O)c2ccco2)c(C#N)cc2c(=O)n3ccccc3cc21 | 100% | 106% (inactive) | 100% (inactive) | 84.1% (inactive) | 6.44% (active) | 4.01% (inactive) | 2.43% | 6.44% | 3.16% (inactive) | -6.61% (inactive)
28 | CCOC(=O)n1c(SCC(=O)N(CC)CC)nc2ccccc21 | 118% | 97.5% (inactive) | 118% (inactive) | 105% (inactive) | 101% (inactive) | 15.7% (inactive) | 85.7% | 101% | -3.51% (inactive) | 1.11% (inactive)
29 | COc1ccc(N2C(=O)C3CCCN3C2c2ccc(F)cc2)cc1Cl (stereo not given) | 102% | 93.5% (inactive) | 102% (inactive) | 84.2% (inactive) | 87.4% (inactive) | -1.33% (inactive) | 88.7% | 87.4% | 0.39% (inactive) | -6.94% (inactive)
30 | Cc1cc(N2CCN(C)CC2)nc(N2CCOCC2)n1 | 105% | 89.5% (inactive) | 105% (inactive) | 97.7% (inactive) | 92.2% (inactive) | 4.88% (inactive) | 87.4% | 92.2% | -3.82% (inactive) | -8.17% (inactive)
31 | CC(=O)N1CCc2cc(S(=O)(=O)CCC(=O)Nc3cccc(F)c3)ccc21 | 109% | 104% (inactive) | 109% (inactive) | 97.3% (inactive) | 93.8% (inactive) | 13.1% (inactive) | 80.7% | 93.8% | -4.74% (inactive) | -1.5% (inactive)

Reference: PubChem BioAssay
